Consider one compound from ChEMBL document CHEMBL4480426, “Novel multi-target directed ligands based on annelated xanthine scaffold with aromatic substituents acting on adenosine receptor and monoamine oxidase B. Synthesis, in vitro and in silico studies” (Bioorg Med Chem, 2019).

One series has as its target T1, Adenosine receptor A2b (Homo sapiens, UniProt P29275).
T1 sequence (P29275 whole entry): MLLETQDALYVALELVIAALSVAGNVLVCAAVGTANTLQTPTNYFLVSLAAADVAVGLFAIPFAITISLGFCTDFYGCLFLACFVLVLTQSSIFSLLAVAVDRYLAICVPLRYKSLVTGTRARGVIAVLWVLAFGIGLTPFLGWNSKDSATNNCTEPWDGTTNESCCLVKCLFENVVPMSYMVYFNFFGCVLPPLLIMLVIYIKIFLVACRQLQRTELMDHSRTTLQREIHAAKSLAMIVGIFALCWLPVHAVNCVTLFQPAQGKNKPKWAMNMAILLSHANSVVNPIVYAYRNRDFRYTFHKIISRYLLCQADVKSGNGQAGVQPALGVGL
Put plainly: Displacement of [3H]PSB603 from recombinant human adenosine A2b receptor expressed in HEK293 cells. The format is cell-based.

Series [1] can be described thus: Solubility of the compound in MEM media at 10 to 100 uM. The format is physicochemical.
Series [2] deals with T2, Amine oxidase [flavin-containing] A (Homo sapiens, UniProt P21397).
T2 sequence (P21397 whole entry): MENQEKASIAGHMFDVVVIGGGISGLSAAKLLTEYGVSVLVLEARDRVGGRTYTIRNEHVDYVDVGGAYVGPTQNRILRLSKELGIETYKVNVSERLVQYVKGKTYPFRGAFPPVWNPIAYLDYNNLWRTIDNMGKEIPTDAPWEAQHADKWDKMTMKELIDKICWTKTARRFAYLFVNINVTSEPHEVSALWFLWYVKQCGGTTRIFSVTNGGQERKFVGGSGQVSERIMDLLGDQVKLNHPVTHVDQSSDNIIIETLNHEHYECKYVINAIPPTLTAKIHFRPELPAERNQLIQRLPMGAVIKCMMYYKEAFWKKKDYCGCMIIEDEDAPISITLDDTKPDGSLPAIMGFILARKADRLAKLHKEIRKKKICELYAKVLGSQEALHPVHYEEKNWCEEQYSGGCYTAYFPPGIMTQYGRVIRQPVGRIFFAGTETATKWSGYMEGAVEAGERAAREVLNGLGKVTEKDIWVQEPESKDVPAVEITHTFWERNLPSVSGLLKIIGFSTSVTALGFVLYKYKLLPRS
Put plainly: Inhibition of recombinant human MAOA expressed in baculovirus infected BTI insect cells using p-tyramine as substrate preincubated for 30 mins followed by substrate addition and measured over 45 mins by horseradish peroxidase-Amplex Red-coupled fluorometric assay. The method, boiled down: (§1)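 Human recombinant MAO-A or MAO-B enzyme. Activity detected fluorometrically with the Amplex Red monoamine oxidase assay.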

For series [3], the target named is T3, Adenosine receptor A3 (Homo sapiens) (UniProt P0DMS8).
T3 sequence (whole entry): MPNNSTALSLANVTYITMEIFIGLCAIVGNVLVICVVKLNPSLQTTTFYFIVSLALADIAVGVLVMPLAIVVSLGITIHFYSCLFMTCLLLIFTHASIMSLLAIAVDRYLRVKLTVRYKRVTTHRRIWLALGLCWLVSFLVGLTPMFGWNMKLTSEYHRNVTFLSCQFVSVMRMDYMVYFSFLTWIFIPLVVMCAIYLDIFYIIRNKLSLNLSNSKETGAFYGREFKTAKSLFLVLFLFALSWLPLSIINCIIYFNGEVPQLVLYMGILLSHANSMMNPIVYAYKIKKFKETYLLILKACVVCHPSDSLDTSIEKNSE
Put plainly: Displacement of [3H]PSB11 from recombinant human adenosine A3 receptor expressed in CHO cells at 1 uM relative to control. The class given is cell-based. The method, boiled down:
(§2)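 Purchased membranes of CHO cells expressing human A1 ([3H]CCPA) or human A3 ([3H]PSB-11). A single high compound concentration is screened first; for potent compounds, full inhibition curves spanning 3 orders of magnitude. At least three independent experiments.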
In general terms: Loss of bound radioactivity is the signal in a displacement assay; it reports binding, not function.

Another series concerns HepG2. Put plainly: Hepatotoxicity against human HepG2 cells assessed as reduction in cell viability at 0.5 to 1 uM measured after 72 hrs by CellTiter96 Aqueous non-radioactive cell proliferation assay. The format is toxicity, cell-based. The settings on record: hepg2, 72 h. In a few lines: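 HepG2 cells seeded at 1.5×10^4 cells/well in MEM with 4.5 g/L glucose and 10% FBS, grown 24 h at 37 °C, 5% CO2. Compounds diluted in the same medium and applied for 72 h. CellTiter 96 AQueous reagent then added for 2 h, absorbance read at 490 nm. One-way ANOVA with Bonferroni post test.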

Series [4] deals with T4, Adenosine receptor A2b (Homo sapiens) (UniProt P29275).
T4 sequence (whole entry): T1 sequence (P29275 whole entry)
Put plainly: Displacement of [3H]PSB603 from recombinant human adenosine A2b receptor expressed in HEK293 cells at 1 uM relative to control. The format is cell-based. In a few lines:
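Purchased membranes of HEK cells expressing human A2A ([3H]MSX-2) or human A2B ([3H]PSB-603). A single high compound concentration is screened first; for potent compounds, full inhibition curves spanning 3 orders of magnitude. At least three independent experiments.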

For series [5], the target named is T5, Adenosine receptor A1 (Homo sapiens) (UniProt P30542).
T5 sequence (whole entry): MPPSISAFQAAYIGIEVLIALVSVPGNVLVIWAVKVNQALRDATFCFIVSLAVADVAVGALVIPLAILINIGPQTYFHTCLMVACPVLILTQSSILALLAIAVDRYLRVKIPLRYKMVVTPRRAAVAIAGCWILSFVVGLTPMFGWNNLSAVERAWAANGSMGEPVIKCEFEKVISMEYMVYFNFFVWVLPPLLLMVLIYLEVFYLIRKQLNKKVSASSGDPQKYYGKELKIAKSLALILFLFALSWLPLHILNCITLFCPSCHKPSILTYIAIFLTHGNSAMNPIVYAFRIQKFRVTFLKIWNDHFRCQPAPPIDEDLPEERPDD
Put plainly: Displacement of [3H]CCPA from recombinant human adenosine A1 receptor expressed in CHO cells at 1 uM relative to control. The format is cell-based. In a few lines:
as §2

The target in a further series is T6, Adenosine receptor A1 (Homo sapiens, UniProt P30542).
T6 sequence (P30542 whole entry): T5 sequence (whole entry)
Put plainly: Displacement of [3H]CCPA from recombinant human adenosine A1 receptor expressed in CHO cells. The class given is cell-based.

Series [6] addresses T2, Amine oxidase [flavin-containing] A. Put plainly: Inhibition of recombinant human MAOA expressed in baculovirus infected BTI insect cells at 1 to 100 uM using p-tyramine as substrate preincubated for 30 mins followed by substrate addition and measured over 45 mins by horseradish peroxidase-Amplex Red-coupled fluorometric assay relative to control. Particulars: 0.75 h. In a few lines: as §1

The target of another series is Adenosine receptor A2a (Homo sapiens, UniProt P29274). Put plainly: Displacement of [3H]MSX2 from recombinant human adenosine A2a receptor expressed in HEK293 cells. The class given is cell-based.

Each structure is given as a SMILES string.

Adenosine receptor A2a, sequence (P29274 whole entry): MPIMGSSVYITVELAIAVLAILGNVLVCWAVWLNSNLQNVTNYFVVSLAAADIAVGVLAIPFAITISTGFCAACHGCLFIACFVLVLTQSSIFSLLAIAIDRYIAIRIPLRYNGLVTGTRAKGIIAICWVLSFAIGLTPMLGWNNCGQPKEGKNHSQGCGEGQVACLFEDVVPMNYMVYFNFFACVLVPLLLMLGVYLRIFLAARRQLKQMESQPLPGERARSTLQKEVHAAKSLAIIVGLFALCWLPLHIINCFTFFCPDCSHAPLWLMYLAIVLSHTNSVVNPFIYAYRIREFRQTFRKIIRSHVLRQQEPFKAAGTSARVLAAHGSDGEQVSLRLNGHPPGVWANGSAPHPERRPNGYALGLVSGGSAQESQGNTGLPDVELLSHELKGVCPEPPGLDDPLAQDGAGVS

A word on the Ki: it is the equilibrium dissociation constant of an inhibitor or competing ligand from its target. As a reminder, the IC50 is the midpoint of a concentration-inhibition curve. Usually inhibition stands for the percentage by which the read-out fell short of the control. Take `Cn1c(=O)c2c(nc3n2CCCCN3Cc2ccc(Cl)c(Cl)c2)n(C)c1=O`: the Ki at Adenosine receptor A2b, at Adenosine receptor A1 and on Adenosine receptor A2a was greater than 1000 nM throughout. In [1], the solubility entry is given as “Insoluble”. Further, the IC50 in series [2] is greater than 1000 nM. Further, the inhibition stood at 26% in series [3], 40% in series [4] and 21% in series [5]. Besides, in the series with HepG2, the Activity entry was “Toxic”. Further, the “inhibition (INH)” value in series [6] was determined as 5%.
